Assay results as given in BindingDB's records for doi:10.1021/jm1008924 (Genentech, 2011).

Columns and labels:
Sonic hedgehog protein [1] = molecular target: T1, Sonic hedgehog protein (Homo sapiens, UniProt Q15465); assay: Inhibition of human SHH pathway in mouse S12 cells assessed as GLI-mediated transcriptional activity after 48 hrs by luciferase reporter gene assay in presence of 0.5 mg/mL human alpha-1-acid glycoprotein
How it was run: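 Mouse C3H10T1/2-derived S12 cells carrying a stably integrated GLI-luciferase reporter. Grown in high-glucose DMEM with 10% FBS, replated, then switched to 0.5% FBS to induce cilia. Shh, human AAG (0, 0.5, 1 or 5 mg/mL) and compound added. Luciferase (Dual-Glo) read after 48 h. Mean of four experiments ±SD.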

Sonic hedgehog protein [2] = molecular target: T1, Sonic hedgehog protein; assay: Inhibition of human SHH pathway in mouse S12 cells assessed as GLI-mediated transcriptional activity after 48 hrs by luciferase reporter gene assay

T1 sequence (Q15465 24-197 limits assumed): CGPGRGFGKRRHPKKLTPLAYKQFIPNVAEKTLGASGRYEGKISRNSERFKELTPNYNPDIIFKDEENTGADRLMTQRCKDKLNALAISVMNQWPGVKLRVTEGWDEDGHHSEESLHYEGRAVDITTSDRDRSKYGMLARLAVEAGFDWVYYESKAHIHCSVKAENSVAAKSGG

IC50 (Sonic hedgehog protein [1]): 1750 nM | IC50 (Sonic hedgehog protein [2]): 15 nM
Compound: CS(=O)(=O)c1ccc(C(=O)Nc2ccc(Cl)c(-c3ccccn3)c2)c(Cl)c1 [2-chloro-N-(4-chloro-3-(pyridin-2-yl)phenyl)-4-(methylsulfonyl)benzamide]
